Rows were chosen to be rich in hits. Some 1.5% of all compounds tested hit in one or more screens of this group.
SIAE primary = blocks human sialic acid acetylesterase | SIAE FP-Rh probe binding, fluorescence polarization | Q9HAT2 | hit rate 0.69% among 370,000 | inhibition, % at 9.66 µM;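 active = inhibition above a cutoff: mean of compounds within the control limits plus 3 SD of those, cut at about 17% in these data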
ABHD4 inh = ABHD4 (mouse) inhibition, primary FP screen; AID 720543; purified mABHD4, FP-Rh probe fluorescence polarization; hit rate 0.54% among 370,000; inhibition, % at 8.92 µM; Q8VD66;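 active = inhibition exceeding the mean over every tested compound plus 3 SD, cut at about 30% in these data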
Target sequence (Q8VD66 whole entry, looked up): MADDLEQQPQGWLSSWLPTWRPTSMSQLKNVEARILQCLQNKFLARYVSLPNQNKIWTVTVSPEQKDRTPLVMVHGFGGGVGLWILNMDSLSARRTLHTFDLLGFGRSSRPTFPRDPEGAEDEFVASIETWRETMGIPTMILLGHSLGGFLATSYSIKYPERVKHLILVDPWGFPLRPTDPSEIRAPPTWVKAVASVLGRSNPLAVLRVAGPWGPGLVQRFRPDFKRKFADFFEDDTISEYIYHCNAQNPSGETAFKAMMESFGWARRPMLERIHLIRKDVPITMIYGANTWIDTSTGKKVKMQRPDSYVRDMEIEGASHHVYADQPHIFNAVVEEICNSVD
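Assay system: mABHD4 protein; medium: HEPES pH 7.0, NaCl, Pluronic buffer; dosing: 8.92 µM, single dose; schedule: 45 min + 60 min at 25 °C; signal: FP readout, ex 525 nm / em 598 nm; read-out: normalized percent inhibition of probe labeling; repeats: single replicate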
DAGLB inhibitor = diacylglycerol lipase beta (human) inhibition | HEK293T DAGLB membrane lysate, EnzChek fluorogenic substrate | hit rate 0.059% among 340,000 | inhibition, % at 5.17 µM; in the data active = inhibition above about 34%
HTRA1 inh = blocks human HTRA1 serine peptidase; Q92743; recombinant HTRA1, FP-rhodamine activity-based probe, fluorescence polarization; inhibition, % at 5.96 µM; hit rate 0.5% among 340,000; in the data active = inhibition above about 36%
TCR CD3 inh = human TCR-CD3 binding inhibition; TAMRA-labeled TCR probe fluorescence, biochemical; inhibition, % at 9.4 µM; hit rate 0.37% among 360,000; AID 651800;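 also: recombinant mutant TCR 2C K166C tagged with TAMRA read by polarization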
BSA probe FL = counter-screen for TCR-CD3 interaction inhibitors: BSA probe; inhibition, % at 9.4 µM; shares compounds with TCR CD3 inh; hit rate 10% among 1,200; TAMRA-labeled BSA probe fluorescence counterscreen; in the data active = inhibition above about 23%
TCR-CD3 conf = TCR-CD3 interaction inhibition, confirmation. shares compounds with TCR CD3 inh. inhibition, % at 9.4 µM. hit rate 48% among 1,200. AID 652036. TAMRA-labeled TCR probe fluorescence binding assay
mABHD4 conf = confirmation of mouse ABHD4 inhibitors; inhibition, % at 8.92 µM; shares compounds with ABHD4 inh; purified mABHD4, FP-Rh probe fluorescence polarization; hit rate 55% among 1,800; AID 720658;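 active = mean inhibition across replicates above the hit cutoff set in the primary screen, cut at about 30% in these data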
SIAE inh conf = human SIAE inhibition, confirmation; shares compounds with SIAE primary; SIAE FP-Rh activity-based probe, fluorescence polarization; inhibition, % at 9.66 µM; hit rate 13% among 2,300;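 active = mean inhibition of the replicates above the hit cutoff set in the primary screen, cut at about 17% in these data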;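 also: inhibitors lower polarization as more probe stays unbound to SIAE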
Each line names hits and unclear results; the compound was inactive in the other large screens (follow-up assays come after a bar, where shown); ! = repeats disagree. Rule as the data show it, unless noted: active = inhibition above about 19%; inactive = the rest.

COc1ccc(S(=O)(=O)Nc2cc3c4c(c2)CC(=O)N4CCC3)cc1OC	none
CC1(c2nnnn2Cc2ccccc2)CN(S(C)(=O)=O)CC(=O)N1Cc1cccs1 (configuration not stated)	none (no result: DAGLB inhibitor, HTRA1 inh, TCR CD3 inh)
COC(=O)c1ccc2c(c1)SC1=C(CCCC1=O)N2	SIAE primary 19, ABHD4 inh 35, TCR CD3 inh 37 | BSA probe FL 76 | TCR-CD3 conf 57 | mABHD4 conf 32 | SIAE inh conf 23
C[C@@H]1CN([C@@H](C)CO)C(=O)CCCn2cc(nn2)CO[C@H]1CN(C)S(C)(=O)=O	none (no result: DAGLB inhibitor, HTRA1 inh)
COc1ccc(C(=O)C(=O)N2CCN(S(=O)(=O)c3cccc4c(N(C)C)cccc34)CC2)cc1OC	none (no result: DAGLB inhibitor, HTRA1 inh)
Cc1cc(C(=O)OCC(=O)NC2CCS(=O)(=O)C2)c2ccccc2n1 (configuration not stated)	none
Nc1cccc2cc(S(=O)(=O)O)ccc12	SIAE primary 20, ABHD4 inh 64, TCR CD3 inh 27 | BSA probe FL inactive | TCR-CD3 conf inactive | SIAE inh conf inactive
NC(=O)CC(NC(=O)Cc1ccc(Cl)cc1)c1ccc(NC2CCCC2)c([N+](=O)[O-])c1 (configuration not stated)	none
O=C(COC(=O)c1cc(-c2cccc3ccccc23)nc2ccccc12)NC1CCS(=O)(=O)C1 (configuration not stated)	SIAE primary 25, ABHD4 inh 38, TCR CD3 inh 30 | BSA probe FL 54 | TCR-CD3 conf 38 | mABHD4 conf inactive | SIAE inh conf inactive
COc1ccc(C2=NOC(C)(c3nnc(-c4ccc(Cl)cc4)o3)C2)cc1 (configuration not stated)	TCR CD3 inh 34 | BSA probe FL inactive | TCR-CD3 conf inactive
Cn1c(=O)c2c(-c3ccccc3)n(-c3ccc(N)cc3)cc2n(C)c1=O	SIAE primary 22, ABHD4 inh 58, TCR CD3 inh 29 (no result: DAGLB inhibitor, HTRA1 inh) | BSA probe FL inactive | TCR-CD3 conf inactive | mABHD4 conf inactive | SIAE inh conf inactive
CCOC(=O)N[C@H](C(=O)N1CCC[C@H]1C(=O)NC1CCCC1)c1ccccc1	none (no result: DAGLB inhibitor, HTRA1 inh)
CCOc1ccccc1/C=N/NC(=O)c1cccc(S(=O)(=O)N(CC)CC)c1	none
CC(C)(C)NC(=O)Cn1nnc(-c2ccc(Cl)cc2)n1	none
COc1cc(S(=O)(=O)NCCN2CCOCC2)ccc1-n1cnnn1	none
CN(c1ccccc1)S(=O)(=O)c1ccc(NC(=O)CC(=O)c2ccccc2)cc1	ABHD4 inh 32, TCR CD3 inh 56 | BSA probe FL inactive | TCR-CD3 conf inactive | mABHD4 conf inactive
O=Nc1c(O)ccc2cc(S(=O)(=O)O)ccc12	none (no result: SIAE primary, ABHD4 inh, TCR CD3 inh)
C/C(=N\NC(=O)c1nc2ccccn2c1C)c1cc2ccccc2o1	none
COc1ccc(OC)c(Nc2ccc(C(=O)O)cc2[N+](=O)[O-])c1	none
COc1ccc(NS(=O)(=O)c2cc([N+](=O)[O-])ccc2NN=Cc2ccccc2OCC(=O)O)cc1	none
CN(C)c1ccc(C=Cc2nccc3ccccc23)cc1	SIAE primary 131, ABHD4 inh 112, TCR CD3 inh 157 (no result: DAGLB inhibitor, HTRA1 inh) | BSA probe FL 145 | TCR-CD3 conf 88 | mABHD4 conf 85 | SIAE inh conf 20
CCOC(=O)[C@]12CCCC=C1N(Cc1cccc3ccccc13)C(=O)[C@H](CC(=O)NCc1cccc3ccccc13)C2	none (no result: DAGLB inhibitor, HTRA1 inh)
O=C(NCc1ccccc1)[C@H]1CCCN1C(=O)[C@H]1CCCN1C(=O)c1ccc(OC(F)(F)F)cc1	none (no result: DAGLB inhibitor, HTRA1 inh)
CCC(CNc1cc(OC)cc2cccnc12)NC1CCCCC1 (configuration not stated)	SIAE primary 48, ABHD4 inh 89, TCR CD3 inh 126 | BSA probe FL inactive | TCR-CD3 conf inactive | mABHD4 conf inactive | SIAE inh conf inactive
C[n+]1cc2c3c(ccc2c2ccc4cc5c(cc4c21)OCO5)OCO3	SIAE primary 19, ABHD4 inh 68, TCR CD3 inh 20 (no result: DAGLB inhibitor, HTRA1 inh) | BSA probe FL inactive | TCR-CD3 conf 24 | mABHD4 conf 71
O=C1CCC(=O)c2ccc3c4c(ccc1c24)CC3	SIAE primary 19, TCR CD3 inh 34 | BSA probe FL inactive | TCR-CD3 conf inactive | SIAE inh conf inactive
O=C1CCCC/C1=C\Nc1ccc(O)cc1	SIAE primary 22, ABHD4 inh 54, TCR CD3 inh 42 | BSA probe FL inactive | TCR-CD3 conf inactive | mABHD4 conf inactive | SIAE inh conf inactive
COc1cc(NC(=O)Nc2ccc3c(c2)OCO3)cc(OC)c1OC	none
O=C(CN1CCN(c2ccccc2)CC1)N1CCc2[nH]c3ccccc3c2C1	TCR CD3 inh 22 | BSA probe FL inactive | TCR-CD3 conf inactive
COc1ccc(Nc2ccc(C(N)=O)cc2[N+](=O)[O-])cc1	none
CC(=O)N(c1nc2ccccc2s1)N1C(=O)c2ccccc2C1=O	none (no result: DAGLB inhibitor, HTRA1 inh)
Cc1ccccc1-c1ccc2c(c1)[C@@H]1C[C@H]3[C@@H](CN1CC2)[C@H](C)OC(C1CCCCC1)N3C (some centres not stated)	none (no result: DAGLB inhibitor, HTRA1 inh)
O=C1/C(=C/C=C/c2ccco2)SC(=S)N1NS(=O)(=O)c1ccccc1	ABHD4 inh 46, TCR CD3 inh 22 | BSA probe FL inactive | TCR-CD3 conf 21 | mABHD4 conf inactive
CCCn1c(NC(=O)c2ccccc2)nc(Cc2ccccc2)c1-c1ccc(OC)cc1	none (no result: DAGLB inhibitor, HTRA1 inh, TCR CD3 inh)
CCN(CC)S(=O)(=O)c1cccc(C(=O)N/N=C/c2ccc(O)c(O)c2O)c1	SIAE primary 34, ABHD4 inh 42, TCR CD3 inh 31 | BSA probe FL inactive | TCR-CD3 conf 29 | mABHD4 conf 52 | SIAE inh conf inactive
O=C(N/N=C\c1c(O)ccc2ccccc12)c1ccc(Cn2cccn2)o1	SIAE primary 24, TCR CD3 inh 24 | BSA probe FL inactive | TCR-CD3 conf 25 | SIAE inh conf inactive
Cc1ccc(N(C)c2nc(N)nc(N)c2N=O)cc1	SIAE primary 52, ABHD4 inh 85, TCR CD3 inh 197 (no result: DAGLB inhibitor, HTRA1 inh) | BSA probe FL active | TCR-CD3 conf 198 | SIAE inh conf 95
NC(=O)c1sc2nc3c(c(-c4ccco4)c2c1N)CCC3	ABHD4 inh 30, TCR CD3 inh 19 | BSA probe FL inactive | TCR-CD3 conf inactive | mABHD4 conf inactive
Cc1cc(-c2csc(NC(=O)C3=COCCO3)n2)c(C)n1C	SIAE primary 26, TCR CD3 inh 22 | BSA probe FL inactive | TCR-CD3 conf inactive | SIAE inh conf inactive
Nc1ccc(N=Nc2ccccc2O)c(N)c1	ABHD4 inh 39, TCR CD3 inh 21 (no result: DAGLB inhibitor, HTRA1 inh) | BSA probe FL inactive | TCR-CD3 conf inactive | mABHD4 conf 40
CNc1nnc(CSc2nc3ccccc3s2)s1	none

Source: PubChem (The Scripps Research Institute Molecular Screening Center)
